Measurements taken from ChEMBL document CHEMBL5058577, “EUbOPEN Chemogenomics Library 2 (Multiplex)” (2022).

Tested on: HEK-293T
Experiment: Multiplex assay against HEK293T
Assay type: toxicity, cell-based
Conditions: human
Method in brief: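 Live cells were stained at seeding with Hoechst33342, BioTracker Green Microtubule Cytoskeleton Dye, MitoTracker Red and Annexin V Alexa Fluor 680. Following compound addition, they were imaged on a CQ1 microscope at 37°C and 5% CO2 and gated by CellPathfinder machine learning into Hoechst high-intensity objects or normal cells, with normal cells split into healthy, pyknosed or fragmented nuclei and pyknosed cells into mitotic or apoptotic. Tubulin, mitochondrial-mass and membrane-permeability phenotypes are per cents of healthy-nucleus cells.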

[1] = 12 h, 1 µM, compound concentration 1 uM, replicate 1
[2] = 12 h, 1 µM, compound concentration 1 uM, replicate 2
[3] = 12 h, 10 µM, compound concentration 10 uM, replicate 1
[4] = 12 h, 10 µM, compound concentration 10 uM, replicate 2
[5] = 24 h, 1 µM, compound concentration 1 uM, replicate 1
[6] = 24 h, 1 µM, compound concentration 1 uM, replicate 2
[7] = 24 h, 10 µM, compound concentration 10 uM, replicate 1
[8] = 24 h, 10 µM, compound concentration 10 uM, replicate 2
[9] = 48 h, 1 µM, compound concentration 1 uM, replicate 1
[10] = 48 h, 1 µM, compound concentration 1 uM, replicate 2
[11] = 48 h, 10 µM, compound concentration 10 uM, replicate 1
[12] = 48 h, 10 µM, compound concentration 10 uM, replicate 2

N[C@@]1(C(=O)O)CO[C@H]2[C@H](C(=O)O)[C@H]21 [LY-379268]
Population Apoptotic (%) [1]: 40%
Population Fragmented Nuclei (%) [1]: 6%
Population Healthy Nuclei (%) [1]: 81%
Population Hoechst High Intensity Objects (%) [1]: 5%
Population Membrane Permeable-Phenotype (%) [1]: 0%
Population Mitochondria Different-Phenotype (%) [1]: 38%
Population Mitotic Cells (%) [1]: 60%
Population Normal (%) [1]: 94%
Population Pyknosed Nuclei (%) [1]: 12%
Population Tubulin-Different-Phenotype (%) [1]: 26%
Total Cell Count [1]: 396
Population Apoptotic (%) [2]: 42%
Population Healthy Nuclei (%) [2]: 80%
Population Hoechst High Intensity Objects (%) [2]: 10%
Population Membrane Permeable-Phenotype (%) [2]: 1%
Population Mitochondria Different-Phenotype (%) [2]: 57%
Population Mitotic Cells (%) [2]: 57%
Population Normal (%) [2]: 89%
Population Tubulin-Different-Phenotype (%) [2]: 18%
Total Cell Count [2]: 411
Population Apoptotic (%) [3]: 27%
Population Fragmented Nuclei (%) [3]: 10%
Population Healthy Nuclei (%) [3]: 78%
Population Hoechst High Intensity Objects (%) [3]: 8%
Population Membrane Permeable-Phenotype (%) [3]: 0%
Population Mitochondria Different-Phenotype (%) [3]: 33%
Population Mitotic Cells (%) [3]: 72%
Population Normal (%) [3]: 91%
Population Pyknosed Nuclei (%) [3]: 10%
Population Tubulin-Different-Phenotype (%) [3]: 31%
Total Cell Count [3]: 437
Population Apoptotic (%) [4]: 52%
Population Fragmented Nuclei (%) [4]: 8%
Population Healthy Nuclei (%) [4]: 79%
Population Hoechst High Intensity Objects (%) [4]: 7%
Population Mitochondria Different-Phenotype (%) [4]: 51%
Population Mitotic Cells (%) [4]: 47%
Population Normal (%) [4]: 92%
Population Pyknosed Nuclei (%) [4]: 12%
Population Tubulin-Different-Phenotype (%) [4]: 18%
Total Cell Count [4]: 380
Population Apoptotic (%) [5]: 30%
Population Fragmented Nuclei (%) [5]: 8%
Population Healthy Nuclei (%) [5]: 79%
Population Hoechst High Intensity Objects (%) [5]: 2%
Population Membrane Permeable-Phenotype (%) [5]: 0%
Population Mitochondria Different-Phenotype (%) [5]: 21%
Population Mitotic Cells (%) [5]: 70%
Population Normal (%) [5]: 97%
Population Pyknosed Nuclei (%) [5]: 11%
Population Tubulin-Different-Phenotype (%) [5]: 20%
Total Cell Count [5]: 517
Population Apoptotic (%) [6]: 29%
Population Fragmented Nuclei (%) [6]: 7%
Population Healthy Nuclei (%) [6]: 83%
Population Hoechst High Intensity Objects (%) [6]: 7%
Population Mitochondria Different-Phenotype (%) [6]: 31%
Population Normal (%) [6]: 92%
Population Pyknosed Nuclei (%) [6]: 9%
Population Tubulin-Different-Phenotype (%) [6]: 13%
Total Cell Count [6]: 481
Population Apoptotic (%) [7]: 36%
Population Fragmented Nuclei (%) [7]: 10%
Population Healthy Nuclei (%) [7]: 79%
Population Hoechst High Intensity Objects (%) [7]: 6%
Population Membrane Permeable-Phenotype (%) [7]: 0%
Population Mitochondria Different-Phenotype (%) [7]: 24%
Population Mitotic Cells (%) [7]: 63%
Population Normal (%) [7]: 93%
Population Pyknosed Nuclei (%) [7]: 9%
Population Tubulin-Different-Phenotype (%) [7]: 15%
Total Cell Count [7]: 551
Population Apoptotic (%) [8]: 43%
Population Fragmented Nuclei (%) [8]: 8%
Population Healthy Nuclei (%) [8]: 82%
Population Hoechst High Intensity Objects (%) [8]: 8%
Population Mitochondria Different-Phenotype (%) [8]: 39%
Population Mitotic Cells (%) [8]: 56%
Population Normal (%) [8]: 91%
Total Cell Count [8]: 470
Population Apoptotic (%) [9]: 26%
Population Fragmented Nuclei (%) [9]: 13%
Population Healthy Nuclei (%) [9]: 79%
Population Hoechst High Intensity Objects (%) [9]: 3%
Population Membrane Permeable-Phenotype (%) [9]: 1%
Population Mitochondria Different-Phenotype (%) [9]: 15%
Population Mitotic Cells (%) [9]: 73%
Population Normal (%) [9]: 97%
Population Pyknosed Nuclei (%) [9]: 6%
Population Tubulin-Different-Phenotype (%) [9]: 9%
Total Cell Count [9]: 866
Population Apoptotic (%) [10]: 33%
Population Fragmented Nuclei (%) [10]: 10%
Population Healthy Nuclei (%) [10]: 81%
Population Hoechst High Intensity Objects (%) [10]: 7%
Population Membrane Permeable-Phenotype (%) [10]: 0%
Population Mitochondria Different-Phenotype (%) [10]: 22%
Population Mitotic Cells (%) [10]: 66%
Population Normal (%) [10]: 92%
Population Pyknosed Nuclei (%) [10]: 7%
Population Tubulin-Different-Phenotype (%) [10]: 14%
Total Cell Count [10]: 611
Population Apoptotic (%) [11]: 24%
Population Fragmented Nuclei (%) [11]: 16%
Population Healthy Nuclei (%) [11]: 75%
Population Hoechst High Intensity Objects (%) [11]: 4%
Population Membrane Permeable-Phenotype (%) [11]: 1%
Population Mitochondria Different-Phenotype (%) [11]: 18%
Population Mitotic Cells (%) [11]: 75%
Population Normal (%) [11]: 95%
Population Pyknosed Nuclei (%) [11]: 7%
Population Tubulin-Different-Phenotype (%) [11]: 10%
Total Cell Count [11]: 781
Population Apoptotic (%) [12]: 25%
Population Fragmented Nuclei (%) [12]: 11%
Population Healthy Nuclei (%) [12]: 80%
Population Membrane Permeable-Phenotype (%) [12]: 0%
Population Mitochondria Different-Phenotype (%) [12]: 19%
Population Tubulin-Different-Phenotype (%) [12]: 9%
Total Cell Count [12]: 689
